Measured values published in ChEMBL document CHEMBL1128317, “Phenoxypropylamines: a new series of squalene synthase inhibitors” (J Med Chem, 1995).

Target: T1, Squalene synthase (Rattus norvegicus, UniProt Q02769)
T1 sequence (Q02769 whole entry): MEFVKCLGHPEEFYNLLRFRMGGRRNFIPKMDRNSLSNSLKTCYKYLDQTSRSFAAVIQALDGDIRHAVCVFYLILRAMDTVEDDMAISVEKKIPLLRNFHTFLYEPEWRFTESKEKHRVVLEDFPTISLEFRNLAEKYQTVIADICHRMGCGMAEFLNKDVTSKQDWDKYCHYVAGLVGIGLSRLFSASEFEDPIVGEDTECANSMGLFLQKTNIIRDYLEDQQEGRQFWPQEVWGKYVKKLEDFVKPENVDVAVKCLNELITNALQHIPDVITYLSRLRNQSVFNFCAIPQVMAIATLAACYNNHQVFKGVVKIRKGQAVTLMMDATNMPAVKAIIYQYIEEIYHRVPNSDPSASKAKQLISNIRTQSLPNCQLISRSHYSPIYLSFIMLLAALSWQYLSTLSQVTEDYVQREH
Test: Inhibition of rat microsomal squalene synthase
Procedure, shortened: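 Rat liver microsomal protein (20 μg) incubated at 37 °C in 50 mM potassium phosphate with 4.95 mM MgCl2, 9.9 mM KF and 0.9 mM NADPH. 1-[3H]farnesyl pyrophosphate was added to 20 μM final, and the reaction was stopped after 15 min with 4% KOH. Labeled squalene was isolated on a C18 column. IC50 was derived from % inhibition versus controls (duplicates per concentration, 6–8 controls).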

Going from C=CCc1ccccc1OCCCNC(C)C to C=CCc1cc(N)ccc1OCCCNC(C)C, the IC50 rises from 56 nM to 250 nM (4.5-fold). The first is the more potent here.

First: C=CCc1cc(NC(=O)CC)ccc1OCCCNC(C)C
Second: C=CCc1cc(NC(C)=O)ccc1OCCCNC(C)C
The IC50 of the first is 13-fold lower: 5 nM for the first, 65 nM for the second.

Compared with CCCCOc1ccc(OCC(CNC(C)C)OC)cc1 (stereo not given), CCCCOc1ccc(OCCCNC(C)C)cc1 is 59-fold lower in IC50: 3300 nM for the first, 56 nM for the second. The second is the more potent here.

First: CC(C)NCCCOc1ccc(-c2cccnc2)cc1
Second: CC(C)NCCCOc1ccc(-c2ccccc2)cc1
The IC50 of the first is higher: greater than 2500 nM for the first, 170 nM for the second.

Going from C=CCc1ccccc1OCC(O)CNC(C)C (stereo not given) [ALPRENOLOL] to C=CCc1cc(C(=O)CCC)ccc1OCC(O)CNC(C)C (stereo not given), the IC50 falls from 4200 nM to 4.5 nM (930-fold). The second is the more potent here.

First: CC(C)=CCC/C(C)=C/c1ccccc1OCCCN(C)C(C)C
Second: CC(C)NCCCOc1ccccc1Cc1ccccc1
The IC50 of the first is higher: greater than 2500 nM for the first, 12 nM for the second.

Compared with CC(C)NCCCOc1cccc(-c2ccccc2)c1, C=CCc1cc(-c2ccccc2)ccc1OCCCNC(C)C is far lower in IC50: 600 nM for the first, 0.004 nM for the second.

First: CC(C)=CCC/C(C)=C/CC/C(C)=C/CCOP(=O)(O)C(=O)O
Second: C=CCc1cc(C(=O)CCC)ccc1OCCCNC(C)C
The IC50 of the first is 30000-fold higher: 30000 nM for the first, 1 nM for the second.

Going from C=CCc1cc(C(=O)OCC)ccc1OCCCNC(C)C to C=CCc1cc(OCCCC)ccc1OCCCNC(C)C, the IC50 rises from 0.05 nM to 0.6 nM (12-fold).

Compared with CCC(=O)Nc1ccc(OCC(O)CNC(C)C)c(Cc2ccccc2)c1 (stereo not given), CCC(=O)Nc1ccc(OCCCNC(C)C)c(Cc2ccccc2)c1 is 1500-fold lower in IC50: 900 nM for the first, 0.6 nM for the second.

First: CC(C)NCC(O)COc1ccccc1Cc1ccccc1 (stereo not given)
Second: CC(C)NCC(O)COc1ccc(-c2ccccc2)cc1 (stereo not given)
The IC50 of the first is 2.9-fold higher: 8800 nM for the first, 3000 nM for the second.

First: CCC(=O)Oc1ccc(OCCCNC(C)C)cc1
Second: CC(=O)Nc1ccc(OCCCNC(C)C)cc1
The IC50 of the first is lower: 3 nM for the first, greater than 2500 nM for the second. The first is the more potent here.

With CCOC(=O)c1ccc(OCC(O)CNC(C)C)cc1 (stereo not given) the IC50 was 1400 nM.
